Results gathered from unrelated publications.
Compare with care: the assays were run in different laboratories.
FLT3: Receptor-type tyrosine-protein kinase FLT3 (FLT3, Homo sapiens, UniProt P36888)
FLT3 D835V: Receptor-type tyrosine-protein kinase FLT3 (FLT3, Homo sapiens, UniProt P36888, D835V)
FLT3 D835Y: Receptor-type tyrosine-protein kinase FLT3 (FLT3, Homo sapiens, UniProt P36888, D835Y)
FLT3 N841I: Receptor-type tyrosine-protein kinase FLT3 (FLT3, Homo sapiens, UniProt P36888, N841I)
FLT3 D835H: Receptor-type tyrosine-protein kinase FLT3 (FLT3, Homo sapiens, UniProt P36888, D835H)

`COc1cc(Nc2c(C#N)cnc3cc(OCCCN4CCN(C)CC4)c(OC)cc23)c(Cl)cc1Cl` has a remaining signal of 30.3% (FLT3; cell-free assay; 0.5 µM).
`CS(=O)(=O)N1CCCC(NC(=O)[C@H](CCC2CCCCC2)NC(=O)c2ccc(CNc3ncnc4c3nnn4-c3ccccc3)cc2)C1` (stereo partly shown) gave a remaining binding of 82% (FLT3; cell-free assay, competition with immobilised ligand; 0.1 µM).
With `F[C@@H]1CCN(c2nccc(-c3cnn4ncccc34)n2)C1` the remaining binding was 81% (FLT3; binding; 1 µM).
`CC(=O)Nc1c(C(C)=O)c(=O)n(C)c2nc(-c3ccc(Cl)cc3Cl)c(-c3ccc(Cl)cc3)cc12` has a remaining binding of 100% (Receptor-type tyrosine-protein kinase FLT3 (FLT3, Homo sapiens, UniProt P36888, F691L/ITD); cell-free assay, competition with immobilised ligand; 1 µM).
The remaining activity of `Cc1[nH]c(/C=C2\C(=O)Nc3ccc(F)cc32)c(C)c1C(=O)N[C@H]1CCN(C(=O)N(C)C)C1` is reported as 3% (FLT3; enzyme activity, inhibitor; 0.1 µM).
For `Cc1cc(NC(=O)c2cccc3cc(-c4cccc5[nH]nc(N)c45)ccc23)ccc1F`, the activity vs control was 109% (FLT3; enzyme activity, inhibitor; 0.1 µM).
`O=C(Nc1cnn(-c2csc(C(=O)NC3COC3)c2)c1)Nc1ccccc1Cl` has a remaining activity of 89.7% (FLT3; enzyme activity, inhibitor; 5 µM).
With `N[C@H]1CCN(c2nccc(-c3cnn4ncccc34)n2)C1` the remaining binding was 99% (FLT3; binding; 1 µM).
The remaining binding of `COc1cc(-c2cn(C3CCc4c(F)cccc4N(CC(F)(F)F)C3=O)nn2)ccc1-n1cnc(C)c1` (stereo not shown) is reported as 97% (FLT3 D835V; cell-free assay, competition with immobilised ligand; 1 µM).
`Cc1cnc(Nc2ccc(C(=O)N3CCC(N4CCCC4)CC3)cc2)nc1-c1cc2ccccc2s1` gave a remaining binding of 2.2% (Receptor-type tyrosine-protein kinase FLT3 (FLT3, Homo sapiens, UniProt P36888, K663Q); binding, competition with immobilised ligand; 1 µM).
For `N#CC1(c2ccccn2)CCN(Cc2cc(C(=O)N3CCCC3)c(=O)n3ccccc23)CC1`, the remaining binding was 71% (FLT3 D835Y; cell-free assay, competition with immobilised ligand; 1 µM).
With `Cc1ccc(NC(=O)c2ccc(C)c(C(F)(F)F)c2)cc1C#Cc1nn(C2CCC(O)CC2)c2ncnc(N)c12` (stereo not shown) the remaining activity was 118% (FLT3 D835Y; enzyme activity, inhibitor; 10 µM).
For `O=C(Nc1cccnn1)N1CCC(=Cc2cccc(Oc3ccc(C(F)(F)F)cn3)c2)CC1`, the remaining binding was 100% (FLT3 D835Y; cell-free assay, competition with immobilised ligand; 1 µM).
The remaining activity of `COc1cc(Cl)c(C(=O)N[C@@H](CN[C@H]2CC[C@@H](N)CC2)Cc2ccc(C#N)cc2)cc1-c1ccc(CN[C@H](C)c2ccc(C)cc2)o1` is reported as 103% (FLT3; enzyme activity, inhibitor; 1 µM).
The remaining binding of `CCCCN(CCCC)C(=O)CN1C[C@H](c2cc(OC)c3c(c2)OCO3)[C@@H](C(=O)O)[C@@H]1CC(C)(C)CCC` is reported as 100% (FLT3 N841I; cell-free assay, competition with immobilised ligand; 1 µM).
`Fc1cccc(-n2cnc3c(NCc4nc5c(F)c(F)ccc5[nH]4)nc(N4CCOCC4)nc32)c1` gave a binding vs control of 41% (FLT3 D835Y; binding, competition with immobilised ligand; 10 µM).
The remaining binding of `O=C(NCCCC1CCCCC1)c1ccc(CNC(=O)c2cnn(-c3ccccc3)c2C(F)(F)F)cc1` is reported as 100% (Receptor-type tyrosine-protein kinase FLT3, autoinhibited (FLT3, Homo sapiens, UniProt P36888); cell-free assay, competition with immobilised ligand; 0.1 µM).
The remaining activity of `CCCOc1ccc(OC)c(F)c1C(=O)c1ccc(C(=O)N[C@@H]2CNC[C@H]2NC(=O)c2ccc3[nH]ncc3c2)cc1` is reported as 12% (FLT3 D835Y; enzyme activity, inhibitor; 10 µM).
`c1cnn2ncc(-c3ccnc(N4CCC45COC5)n3)c2c1` has a remaining binding of 72% (FLT3 N841I; binding; 1 µM).
With `O=C(NCCCN1CCOCC1)c1ccc(Nc2ncc(Cl)c(-c3ccc(Cl)s3)n2)cc1` the remaining binding was 1.3% (FLT3 D835V; binding, competition with immobilised ligand; 1 µM).
`CC1CCCN1c1nccc(-c2cnn3ncccc23)n1` (stereo not shown) gave a remaining binding of 79% (FLT3 D835V; binding; 1 µM).
With `CNC(=O)c1cc(Oc2ccc(NC(=O)Nc3ccc(Cl)c(C(F)(F)F)c3)cc2)ccn1` the remaining signal was 9.22% (FLT3; cell-free assay; 0.5 µM).
With `COc1ccnn2ncc(-c3ccnc(N(C)C)n3)c12` the remaining binding was 100% (FLT3; binding; 1 µM).
`Cc1cnc(-c2ccc(-c3ccc(NC(=O)Nc4c(F)cc(F)cc4F)cc3F)c3c2C(=O)NC3)[nH]1` has an activity vs control of 6.2% (Receptor-type tyrosine-protein kinase FLT3 (FLT3, Homo sapiens, UniProt P36888, ITD); enzyme activity, inhibitor; 0.1 µM, 90 min).
`CCOCCn1cc(C(=O)Nc2ccc(-n3nc(-c4cccnc4)cc3C(F)(F)F)cn2)ccc1=O` gave a remaining binding of 87% (FLT3 D835H; cell-free assay, competition with immobilised ligand; 1 µM).
For `C[C@@H]1CCN(c2nccc(-c3cnn4ncccc34)n2)C1`, the remaining binding was 100% (FLT3 D835H; binding; 1 µM).
The remaining binding of `O=C(c1ccc(Nc2ncc(Cl)c(-c3cc4ccccc4s3)n2)cc1)N1CCC(N2CCCC2)CC1` is reported as 7.6% (Receptor-type tyrosine-protein kinase FLT3 (FLT3, Homo sapiens, UniProt P36888, D835V/ITD); binding, competition with immobilised ligand; 1 µM).
With `O=C(c1cc2cc(O)ccc2[nH]1)c1cc2cc(O)ccc2[nH]1` the remaining signal was 3.53% (FLT3; cell-free assay; 0.5 µM).
`CN(c1nccc(-c2cnn3ncccc23)n1)C1CC1` has a remaining binding of 78% (FLT3 D835V; binding; 1 µM).
`N#CCCc1ccc2c(c1)-c1[nH]c3ccc([N+](=O)[O-])cc3c1CC(=O)N2` gave a remaining signal of 15.1% (FLT3; cell-free assay; 0.5 µM).
With `Nc1ncnc2occ(-c3ccc(NC(=O)Nc4cc(C(F)(F)F)ccc4F)cc3)c12` the remaining signal was 0% (FLT3 D835V; cell-free assay, inhibitor; 20 µM).
`Cc1ccc(C(=O)Nc2ccc(CN3CCN(C)CC3)c(C(F)(F)F)c2)cc1C#Cc1cnc2cccnn12` gave a remaining activity of 0% (FLT3 N841I; enzyme activity, inhibitor; 23.5 nM).
`O=C1NC(=O)c2cc(Nc3ccc(F)cc3)c(Nc3ccc(F)cc3)cc21` gave a remaining signal of 91.5% (FLT3; cell-free assay; 0.5 µM).
`CC(C)(C)c1nc(-c2cccc(NS(=O)(=O)c3c(F)cccc3F)c2F)c(-c2ccnc(N)n2)s1` gave a remaining activity of 117% (FLT3; enzyme activity, inhibitor, radiometric; 1 µM).
With `CCN(CC)c1ccc(C2=NNC(=O)CC2C)cc1[N+](=O)[O-]` (stereo not shown) the remaining activity was 89% (FLT3; enzyme activity, inhibitor; 10 µM).
`Cc1cnn2ncc(-c3ccnc(N(C)C)n3)c2c1` has a remaining binding of 81% (FLT3 D835Y; binding; 1 µM).
For `O=C(NCCCN1CCOCC1)c1ccc(Nc2nccc(-c3cc4ccccc4s3)n2)cc1`, the remaining binding was 61% (FLT3; binding, competition with immobilised ligand; 1 µM).
